Experiments:
[1] = molecular target: Estrogen receptor (Bos taurus) (UniProt Q9XSB5+P49884); assay: Relative binding affinity to calf uterine estrogen receptor; assay type: protein assay
Outline: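 Calf uterine cytosol (105000g supernatant, 3 mg/mL protein in the assay) in Tris/EDTA/NaN3 buffer pH 7.5, with 5 nM 17β-[3H]estradiol and competitor at 10^-9–10^-5 M. Incubated 18 h at 4 °C; bound and free ligand separated with dextran-coated charcoal. Nonspecific binding defined with 5 μM estradiol. RBA = ratio of molar concentrations of estradiol and compound giving 50% displacement × 100.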

[2] = molecular target: T1, Estrogen receptor (Mus musculus) (UniProt O08537+P19785); assay: Anti-uterotrophic effect in mice at 125 ug; assay type: functional
T1 sequence (O08537 whole entry, looked up): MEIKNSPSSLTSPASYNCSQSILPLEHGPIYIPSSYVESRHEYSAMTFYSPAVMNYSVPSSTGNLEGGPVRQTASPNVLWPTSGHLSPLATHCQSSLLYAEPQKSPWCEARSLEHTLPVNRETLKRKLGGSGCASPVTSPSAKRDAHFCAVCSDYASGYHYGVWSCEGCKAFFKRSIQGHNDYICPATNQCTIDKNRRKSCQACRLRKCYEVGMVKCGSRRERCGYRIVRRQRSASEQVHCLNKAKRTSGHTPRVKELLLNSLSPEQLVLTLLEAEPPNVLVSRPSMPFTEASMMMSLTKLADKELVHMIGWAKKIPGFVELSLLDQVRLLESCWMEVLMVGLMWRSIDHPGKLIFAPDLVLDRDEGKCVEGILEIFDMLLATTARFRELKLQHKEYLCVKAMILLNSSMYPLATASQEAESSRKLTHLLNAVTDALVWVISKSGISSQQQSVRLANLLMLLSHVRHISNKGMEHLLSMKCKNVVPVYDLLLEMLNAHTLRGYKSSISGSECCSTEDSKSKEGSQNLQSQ
T1 sequence (P19785 whole entry, looked up): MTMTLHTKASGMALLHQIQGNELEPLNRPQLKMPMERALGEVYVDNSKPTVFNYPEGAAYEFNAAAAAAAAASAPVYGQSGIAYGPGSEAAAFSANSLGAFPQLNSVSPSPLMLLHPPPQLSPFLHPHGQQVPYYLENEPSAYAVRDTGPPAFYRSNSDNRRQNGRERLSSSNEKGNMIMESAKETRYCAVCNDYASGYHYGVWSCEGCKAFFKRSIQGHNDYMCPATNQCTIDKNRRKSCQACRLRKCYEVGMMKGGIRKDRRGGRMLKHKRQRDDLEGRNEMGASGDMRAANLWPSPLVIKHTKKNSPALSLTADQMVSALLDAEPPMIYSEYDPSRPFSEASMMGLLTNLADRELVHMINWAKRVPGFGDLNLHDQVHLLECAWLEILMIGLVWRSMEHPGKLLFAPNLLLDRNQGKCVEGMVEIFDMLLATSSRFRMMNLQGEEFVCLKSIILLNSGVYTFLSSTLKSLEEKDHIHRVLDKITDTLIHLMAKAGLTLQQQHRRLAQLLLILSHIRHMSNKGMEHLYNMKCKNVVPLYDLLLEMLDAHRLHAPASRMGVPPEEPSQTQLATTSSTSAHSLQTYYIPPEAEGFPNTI
Outline: (§1)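 Immature female NMRI mice (20 days old), groups of 6-10, injected sc in olive oil (100 μL/animal) on three consecutive days with test compound plus 0.4 μg estrone per animal and day. Killed 24 h after last injection; uteri fixed in Bouin solution, dried at 100 °C for 24 h. Relative uterine weight = uterine dry weight (mg)/body weight (g) × 100; mean of six animals ± SD.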

[3] = molecular target: T1, Estrogen receptor (Mus musculus); assay: Anti-uterotrophic effect in mice at 5 ug; assay type: functional; outline: as §1
[4] = molecular target: T1, Estrogen receptor (Mus musculus); assay: Uterotrophic effect in mice at 125 ug; assay type: functional, tissue-based; settings: Uterus
Outline: (§2)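 Immature NMRI female mice, 20 days old, groups of 6-10, received test compound in olive oil (100 μL/animal) sc on three consecutive days; vehicle controls were included. At 24 h after the last dose, uteri were fixed in Bouin solution and dried at 100 °C for 24 h. Read-out was uterine dry weight (mg)/body weight (g) × 100, mean of six animals ± SD.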

[5] = molecular target: T1, Estrogen receptor (Mus musculus); assay: Uterotrophic effect in mice at 25 ug; assay type: functional, tissue-based; settings: Uterus; outline: as §2
[6] = molecular target: T1, Estrogen receptor (Mus musculus); assay: Uterotrophic effect in mice at 5 ug; assay type: functional, tissue-based; settings: Uterus; outline: as §2
[7] = molecular target: T1, Estrogen receptor (Mus musculus); assay: Percent inhibition of uterotrophic effect in mice at 125 ug dose; assay type: functional
Outline: (§3)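 Mice were immature female NMRI (20 days old) given sc injections in olive oil on three consecutive days, each containing 0.4 μg estrone plus test compound. Uteri were weighed dry 24 h after the last injection. Antagonism (%) = 100 − [(W_S,T − W_V)/(W_S − W_V) × 100], with relative uterine weights from estrone+compound, estrone alone and vehicle controls. Significance was tested by Mann-Whitney U test.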

[8] = molecular target: T1, Estrogen receptor (Mus musculus); assay: Percent inhibition of uterotrophic effect in mice at 5 ug dose; assay type: functional; outline: as §3
[9] = molecular target: T1, Estrogen receptor (Mus musculus); assay: Anti-uterotrophic effect in mice at 25 ug; assay type: functional; outline: as §1
[10] = molecular target: T1, Estrogen receptor (Mus musculus); assay: Percent inhibition of uterotrophic effect in mice at 25 ug dose; assay type: functional; outline: as §3
[11] = molecular target: T1, Estrogen receptor (Mus musculus); assay: Anti-uterotrophic effect in mice at 1 ug; assay type: functional; outline: as §1
[12] = molecular target: T1, Estrogen receptor (Mus musculus); assay: Uterotrophic effect in mice at 1 ug; assay type: functional, tissue-based; settings: Uterus; outline: as §2
[13] = molecular target: T1, Estrogen receptor (Mus musculus); assay: Percent inhibition of uterotrophic effect in mice at 1 ug dose; assay type: functional; outline: as §3

SMILES | relative binding affinity (RBA) [1] | Relative uterine weight [2] | Relative uterine weight [3] | Relative uterine weight [4] | Relative uterine weight [5] | Relative uterine weight [6] | inhibition [7] | inhibition [8] | Relative uterine weight [9] | inhibition [10] | Relative uterine weight [11] | Relative uterine weight [12] | inhibition [13]
CC1=C(c2ccc(O)cc2)C(CCCCCCN2CCCCC2)c2ccc(O)cc21 (stereo unspecified) | 23 | 22.3 | 28.9 | 24.7 | 21.4 | 19.7 | 98% | 71% | – | – | – | – | –
CC1=C(c2ccc(O)cc2)C(CCCCCCN2CCOCC2)c2ccc(O)cc21 (stereo unspecified) | 10 | 18 | 51.2 | 17.4 | 21.8 | 19.5 | 102% | 8% | 47.7 | 18% | – | – | –
CC1=C(c2ccc(O)cc2)C(CCCCCCN)c2ccc(O)cc21 (stereo unspecified) | 25 | 16.2 | 30.1 | 16.9 | 12.4 | 11.9 | 99% | 68% | 15 | 102% | 65.9 | 10.9 | –
CC1=C(c2ccc(O)cc2)C(CCCCCCNCc2ccccc2)c2ccc(O)cc21 (stereo unspecified) | 15 | 40.8 | 53.2 | 34 | 23.6 | 17.8 | 51% | 25% | 44.6 | 43% | – | – | –
CC1=C(c2ccc(O)cc2)C(CCCCCCN(C)C)c2ccc(O)cc21 (stereo unspecified) | 12 | – | – | – | – | – | – | – | – | – | – | – | –
CC1=C(c2ccc(O)cc2)C(CCCCCCN2CCCC2)c2ccc(O)cc21 (stereo unspecified) | – | 8.9 | 15.4 | 14.1 | 13.9 | 9 | 117% | 100% | 14.4 | 103% | 45.8 | 12.5 | 20%
CC1=C(c2ccc(O)cc2)C(CCCCCCCN)c2ccc(O)cc21 (stereo unspecified) | 11 | – | – | – | – | – | – | – | – | – | – | – | –
Oc1ccc(C2=Cc3cc(O)ccc3C2CCCCCCN2CCCC2)cc1 (stereo unspecified) | 2.3 | – | – | – | – | – | – | – | – | – | – | – | –
CNCCCCCCC1C(c2ccc(O)cc2)=C(C)c2cc(O)ccc21 (stereo unspecified) | 27 | 33.7 | 38.1 | 34 | – | 22.8 | 59% | 49% | – | – | – | 14.4 | –
CCN(CC)CCCCCCC1C(c2ccc(O)cc2)=C(C)c2cc(O)ccc21 (stereo unspecified) | 14 | 30.9 | 46 | 22.4 | 18.2 | 16.1 | 61% | 23% | 52.5 | – | – | – | –
CC1=C(c2ccc(O)cc2)C(CCCCCCCCN2CCCC2)c2ccc(O)cc21 (stereo unspecified) | 7.6 | – | – | – | – | – | – | – | – | – | – | – | –
CC1=C(c2ccc(O)cc2)C(CCCCN2CCCC2)c2ccc(O)cc21 (stereo unspecified) | 3.6 | 25.5 | 47.6 | 6.4 | 6.4 | 8 | 53% | – | 16.2 | 78% | 43.7 | 7.6 | 5%
Oc1ccc(C2=Cc3cc(O)ccc3C2CCCCCCN2CCCCC2)cc1 (stereo unspecified) | 1.3 | – | – | – | – | – | – | – | – | – | – | – | –

From ChEMBL document CHEMBL1125054, “1-(aminoalkyl)-2-phenylindoles as novel pure estrogen antagonists” (J Med Chem, 1990)
